Assay results as given in ChEMBL document CHEMBL4219127, “Structural design, synthesis and substituent effect of hydrazone-N-acylhydrazones reveal potent immunomodulatory agents” (Bioorg Med Chem, 2018).
pIC50: −log10 of the molar value. Active and inactive are the calls of the source. No cut-off for these calls is given here.

Tests used:
[1] = Cytotoxicity against BALB/c mouse J774 cells assessed as reduction in cell viability after 72 hrs by alamarBlue assay; assay type: cell-based
Procedure, shortened: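 J774 murine macrophages, 1×10^4 cells/well in DMEM + 10% FBS, pre-incubated 24 h at 37°C, 5% CO2; compounds 100–0.41 μM in triplicate for 72 h. AlamarBlue added for 4 h, absorbance at 570 and 600 nm; gentian violet positive control. CC50 from three independent experiments.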

J774 = test: Antiinflammatory activity in BALB/c mouse J774 cells assessed as inhibition of LPS/IFNgamma-induced nitric oxide production at 20 uM after 24 hrs by Griess method relative to control; assay type: functional; conditions: J774, 24 h
Procedure, shortened: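 J774 macrophages, 2×10^5 cells/well in DMEM + 10% FBS, allowed to settle 2 h at 37°C, 5% CO2; stimulated with LPS (E. coli 0111:B4, 500 ng/mL) plus IFNγ (5 ng/mL) with compound present (primary screen at 20 μM). Nitrite measured by Griess in supernatants at 24 h; % inhibition against stimulated untreated control.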

Splenocyte [2] = test: Immunomodulatory activity in BALB/c mouse splenocytes assessed as inhibition of concanavalin A-induced lymphocyte proliferation by measuring [3H]-thymidine uptake after 48 to 72 hrs by scintillation counting analysis; assay type: functional, cell-based
Procedure, shortened: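 BALB/c splenocytes at 1×10^6 cells/well, in triplicate, stimulated with Con A (2 μg/mL) or anti-CD3/CD28 beads (1:1 bead:cell) with compound at 12–0.04 μM. After 48 h, 1 μCi 3H-thymidine added for a further 18 h; scintillation counting. Proliferation as % uptake versus untreated; dexamethasone control. IC50 from three independent experiments.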

Mus musculus = test: Antiinflammatory activity in carrageenan-induced BALB/c mouse peritonitis model assessed as reduction in number of neutrophils in peritoneal fluid at 80 mg/kg, ip pretreated for 1 hr followed by carrageenan challenge measured after 4 hrs by hematoxylin and eosin staining-based assay relative to control; assay type: functional
Procedure, shortened: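 Male BALB/c mice were dosed orally with compound (20 or 80 mg/kg) or vehicle; indomethacin 80 mg/kg was given ip. One hour later, carrageenan (250 µL of 1.0 mg/mL) was injected ip. Peritoneal lavage with 2 mL saline at 4 h. Total leukocytes counted in Neubauer chamber with Trypan blue; neutrophils by blinded 200-cell differential on H&E-stained cytospins.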

Splenocyte [3] = test: Antiinflammatory activity in BALB/c mouse splenocytes assessed as inhibition of concanavalin A-induced IL-2 level at 1 uM after 48 hrs by ELISA; assay type: functional, cell-based
Procedure, shortened: (§1)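 Splenocytes from BALB/c mice at 5×10^6 cells/well in DMEM, stimulated with Con A 5 µg/mL, with compound at 10, 5 and 2.5 µM. Cell-free supernatants collected at 48 h and stored at -80 °C. IL-2, IL-4, IL-10, IL-17 and IFNγ measured by sandwich ELISA. Dexamethasone control at 10 µM (1.0 µM for IL-2). Mean±S.E.M. from one of two experiments.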

Splenocyte [4] = test: Antiinflammatory activity in BALB/c mouse splenocytes assessed as inhibition of concanavalin A-induced IL-4 level at 10 uM after 48 hrs by ELISA; assay type: functional, cell-based; procedure, shortened: as §1
Splenocyte [5] = test: Antiinflammatory activity in BALB/c mouse splenocytes assessed as inhibition of concanavalin A-induced IL-10 level at 10 uM after 48 hrs by ELISA; assay type: functional, cell-based; procedure, shortened: as §1
Splenocyte [6] = test: Antiinflammatory activity in BALB/c mouse splenocytes assessed as inhibition of concanavalin A-induced IL-17A level at 10 uM after 48 hrs by ELISA; assay type: functional, cell-based; procedure, shortened: as §1
Splenocyte [7] = test: Antiinflammatory activity in BALB/c mouse splenocytes assessed as inhibition of concanavalin A-induced IFN-gamma level at 10 uM after 48 hrs by ELISA; assay type: functional, cell-based; procedure, shortened: as §1

| Structure (SMILES) | CC50 at 72 h [1] | inhibition at 20 µM (J774) | pIC50 (Splenocyte [2]) | also measured |
| --- | --- | --- | --- | --- |
| CC(/C=N/Nc1ccc([N+](=O)[O-])cc1)=N\NC(=O)c1ccccc1 | > 100 µM | 31.4% | < 4.92 | – |
| CC(/C=N/Nc1ccc([N+](=O)[O-])cc1)=N\NC(=O)c1ccc2c(c1)OCO2 | > 100 µM | 23.2% | < 4.92 | – |
| CC(/C=N/Nc1ccc([N+](=O)[O-])cc1)=N\NC(=O)c1cccc(C)c1 | > 100 µM | 9.3% | < 4.92 | – |
| CC(/C=N/N(C)c1ccc([N+](=O)[O-])cc1)=N\NC(=O)c1ccc(N)cc1 | 51.7 µM | 3.6% | < 4.92 | – |
| COc1ccc2c(c1)c(CC(=O)O)c(C)n2C(=O)c1ccc(Cl)cc1 [INDOMETHACIN] | – | – | – | inhibition in vivo at 80 mg/kg (Mus musculus): 35.9% |
| CC(/C=N/Nc1ccc([N+](=O)[O-])cc1)=N\NC(=O)c1ccccc1Nc1ccccc1 | > 100 µM | 14.1% | – | – |
| COc1cc(C(=O)N/N=C(C)/C=N/Nc2ccc([N+](=O)[O-])cc2)ccc1O | > 100 µM | 6.6% | 5.29 | – |
| CC(/C=N/Nc1ccc([N+](=O)[O-])cc1)=N\NC(=O)c1ccccc1O | 29.5 µM | 59.7% | 5.79 | – |
| CC(/C=N/N(C)c1ccc([N+](=O)[O-])cc1)=N\NC(=O)c1cc([N+](=O)[O-])cc([N+](=O)[O-])c1 | 39 µM | 51% | 5.95 | – |
| CN(C)c1ccc(C(=C2C=CC(=[N+](C)C)C=C2)c2ccc(N(C)C)cc2)cc1 [GENTIAN VIOLET] | 4.1 µM | – | – | – |
| CC(/C=N/Nc1ccc([N+](=O)[O-])cc1)=N\NC(=O)c1ccc(O)cc1 | 51 µM | 43.8% | 5.82 | – |
| COc1ccc(C(=O)N/N=C(C)/C=N/Nc2ccc([N+](=O)[O-])cc2)cc1 | > 100 µM | 7.5% | < 4.92 | – |
| CC(/C=N/Nc1ccc([N+](=O)[O-])cc1)=N\NC(=O)c1ccc(C(C)(C)C)cc1 | > 100 µM | 4.8% | < 4.92 | – |
| CC(/C=N/Nc1ccc([N+](=O)[O-])cc1)=N\NC(=O)c1ccc(C(F)(F)F)cc1 | 78.7 µM | 18.7% | < 4.92 | – |
| CC(/C=N/Nc1ccc([N+](=O)[O-])cc1)=N\NC(=O)c1ccc(N)cc1 | 75 µM | 12.8% | < 4.92 | – |
| CC(/C=N/Nc1ccc([N+](=O)[O-])cc1)=N\NC(=O)c1ccccc1I | 40 µM | 56.8% | 5.53 | – |
| CC(/C=N/Nc1ccc([N+](=O)[O-])cc1)=N\NC(=O)c1ccc(Cl)cc1 | 63.9 µM | 23% | 5.38 | – |
| CC(/C=N/Nc1ccc([N+](=O)[O-])cc1)=N\NC(=O)c1ccccc1C | > 100 µM | 21.9% | 5.22 | – |
| CC(/C=N/Nc1ccc([N+](=O)[O-])cc1)=N\NC(=O)c1ccc([N+](=O)[O-])cc1 | > 100 µM | 39.1% | 6.01 | – |
| C[C@@H]1C[C@H]2[C@@H]3CCC4=CC(=O)C=C[C@]4(C)[C@@]3(F)[C@@H](O)C[C@]2(C)[C@@]1(O)C(=O)CO [DEXAMETHASONE] | 91.1 µM | 69.8% | 9.00 | inhibition (Splenocyte [3]): Active; inhibition (Splenocyte [4]): Active; inhibition (Splenocyte [5]): Active; inhibition (Splenocyte [6]): Active; inhibition (Splenocyte [7]): Active |
| CC(/C=N/Nc1ccc([N+](=O)[O-])cc1)=N\NC(=O)c1ccccc1N | 29.8 µM | 39.3% | 5.31 | – |
| CC(/C=N/N(C)c1ccc([N+](=O)[O-])cc1)=N\NC(=O)c1ccccc1O | 31.5 µM | 41% | 5.51 | – |
| CC(/C=N/Nc1ccc([N+](=O)[O-])cc1)=N\NC(=O)c1ccccc1Cl | > 100 µM | 39.4% | < 4.92 | – |
| CC(/C=N/Nc1ccc([N+](=O)[O-])cc1)=N\NC(=O)c1ccccc1Oc1ccccc1 | > 100 µM | 5.5% | < 4.92 | – |
| CC(/C=N/Nc1ccc([N+](=O)[O-])cc1)=N\NC(=O)c1ccccc1F | > 100 µM | 5.3% | < 4.92 | – |
| CC(/C=N/Nc1ccc([N+](=O)[O-])cc1)=N\NC(=O)c1ccc(N(C)C)cc1 | > 100 µM | 25.6% | < 4.92 | – |
